Experimental data collected from several papers.
Each line is one published result; the experiments were not run side by side.
Observed: cell growth or viability

NC(=NCc1ccccc1)NC(=O)c1nc(Cl)c(N)nc1N  CC50 (BHK-21; CCK-8; 48 h): 44.5 µM
COC(=O)c1ccc(Nc2ccc(-c3ccc(S(N)(=O)=O)cc3)cc2)cc1  viability (BHK-21; MTT; 100 µM): 68%
CC1=NN(c2ccc(C)c(C)c2)C(=O)/C1=N\Nc1cccc(-c2cccc(C(=O)O)c2)c1O  CC50 (BHK-21; CCK-8; 48 h): 104 µM
Nc1nc2c(ncn2COCCO)c(=O)[nH]1  CC50 (Vero; MTT; 48 h): 320 µM
O=C(C1CCCCC1)N1CC(=O)N2CCc3ccccc3C2C1 (centres unmarked)  CC50 (Vero; MTT; 72 h): > 200 µM
NS(=O)(=O)c1ccc(-c2ccc(Nc3ccc(Cl)cc3)cc2)cc1  viability (BHK-21; MTT; 100 µM): 60%
COc1cccc2c1C(=O)c1c(O)c3c(c(O)c1C2=O)C[C@@](O)(C(=O)CO)C[C@@H]3O[C@H]1C[C@H](N)[C@H](O)[C@H](C)O1  CC50 (Vero; MTT; 72 h): 9.6 µM
CNC(=N)NCCC[C@H](N)C(=O)O  viability (RAW264.7; MTT; 250 µg/mL, 24 h, LPS-stimulated): > 85%
Cc1cc(-c2ccc(/N=N/c3ccc4c(S(=O)(=O)O)cc(S(=O)(=O)O)c(N)c4c3O)c(C)c2)ccc1/N=N/c1ccc2c(S(=O)(=O)O)cc(S(=O)(=O)O)c(N)c2c1O  CC50 (BHK-21; CCK-8; 48 h): 242 µM
Cc1cc(C)cc(Nc2ccc(-c3ccc(S(N)(=O)=O)cc3)cc2)c1  viability (BHK-21; MTT; 100 µM): 88%
O=C1C(=O)c2cccnc2-c2ncccc21  CC50 (Vero; MTT; 72 h): > 200 µM
